Measured values published in ChEMBL document CHEMBL1157684, “2-Thienyl-4-furyl-6-aryl pyridine derivatives: synthesis, topoisomerase I and II inhibitory activity, cytotoxicity, and structure-activity relationship study” (Bioorg Med Chem, 2010).
Calls of active or inactive are those of the source. The calls are words filed in the database; no cut-off is given here.

Experiments:
[1] = biological target: T1, DNA topoisomerase 1 (Homo sapiens) (UniProt P11387); assay: Inhibition of human recombinant DNA topoisomerase 1-mediated relaxation of supercoiled pBR322 DNA at 100 uM after 30 mins by agarose gel electrophoresis
T1 sequence (whole entry): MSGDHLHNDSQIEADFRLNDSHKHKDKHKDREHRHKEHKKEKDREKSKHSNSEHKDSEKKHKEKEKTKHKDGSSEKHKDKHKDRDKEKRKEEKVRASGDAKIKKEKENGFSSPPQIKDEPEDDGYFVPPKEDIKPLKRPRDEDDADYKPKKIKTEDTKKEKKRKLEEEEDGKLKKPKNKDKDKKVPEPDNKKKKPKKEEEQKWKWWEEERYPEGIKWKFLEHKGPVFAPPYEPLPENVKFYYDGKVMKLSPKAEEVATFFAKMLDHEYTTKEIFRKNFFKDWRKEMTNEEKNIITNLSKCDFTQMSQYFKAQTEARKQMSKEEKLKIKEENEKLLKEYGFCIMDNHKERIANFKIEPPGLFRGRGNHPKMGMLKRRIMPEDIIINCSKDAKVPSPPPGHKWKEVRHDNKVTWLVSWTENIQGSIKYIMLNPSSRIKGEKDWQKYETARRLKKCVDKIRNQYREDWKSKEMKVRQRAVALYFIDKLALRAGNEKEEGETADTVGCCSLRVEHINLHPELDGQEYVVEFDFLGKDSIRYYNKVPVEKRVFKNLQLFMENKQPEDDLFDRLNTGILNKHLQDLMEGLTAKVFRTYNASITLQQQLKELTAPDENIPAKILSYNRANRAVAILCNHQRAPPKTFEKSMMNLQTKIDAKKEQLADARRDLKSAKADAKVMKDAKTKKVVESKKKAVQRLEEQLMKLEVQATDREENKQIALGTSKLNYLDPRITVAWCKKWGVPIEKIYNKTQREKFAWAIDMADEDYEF
Procedure, shortened: (§1)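 Recombinant human topo I (0.4 units) with 100 ng supercoiled pBR322, 30 min at 37 °C in 10 mM Tris–HCl pH 7.9, 150 mM NaCl, 0.1% BSA, 1 mM spermidine, 5% glycerol. Compounds from 20 mM DMSO stock. Products run on 1% agarose in TAE, 15 V for 7 h, ethidium-stained, bands quantified under UV.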

HCT-15 = assay: Cytotoxicity against human HCT15 cells after 4 days by ELISA reader assay; type: functional, cell-based; settings: HCT-15, 96 h
Procedure, shortened: (§2)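 Cells grown per supplier, seeded at 2–4 × 10⁴ per well, left overnight in medium with 10% FBS at 37 °C under 5% CO₂, then exposed to compounds. WST (cell counting kit-8) reagent added for a further 4 h, absorbance read at 450 nm. IC50 from four-parameter logistic fit; mean ± S.D. of three experiments, each in triplicate.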

[2] = biological target: DNA topoisomerase 2-alpha (Homo sapiens) (UniProt P11388); assay: Inhibition of human DNA topoisomerase 2alpha-mediated relaxation of supercoiled pBR322 DNA at 100 uM after 30 mins by agarose gel electrophoresis
Procedure, shortened: (§3)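 Human topo IIα (1 unit) with 200 ng supercoiled pBR322, 30 min at 30 °C in 10 mM Tris–HCl pH 7.9, 50 mM NaCl, 50 mM KCl, 5 mM MgCl2, 1 mM EDTA, 1 mM ATP plus BSA. Products run on 1% agarose in TAE at 25 V for 4 h, ethidium-stained, supercoiled DNA quantified under UV.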

HeLa = assay: Cytotoxicity against human HeLa cells after 4 days by ELISA reader assay; type: functional, cell-based; settings: 96 h; procedure, shortened: as §2
DU-145 = assay: Cytotoxicity against human DU145 cells after 4 days by ELISA reader assay; type: functional, cell-based; settings: DU-145, 96 h; procedure, shortened: as §2
[3] = biological target: DNA topoisomerase 2-alpha (Homo sapiens) (UniProt P11388); assay: Inhibition of human DNA topoisomerase 2alpha-mediated relaxation of supercoiled pBR322 DNA at 20 uM after 30 mins by agarose gel electrophoresis; procedure, shortened: as §3
MCF7 = assay: Cytotoxicity against human MCF7 cells after 4 days by ELISA reader assay; type: functional, cell-based; settings: MCF7, 96 h; procedure, shortened: as §2
K562 = assay: Cytotoxicity against human K562 cells after 4 days by ELISA reader assay; type: functional, cell-based; settings: K562, 96 h; procedure, shortened: as §2
[4] = biological target: T1, DNA topoisomerase 1 (Homo sapiens); assay: Inhibition of human recombinant DNA topoisomerase 1-mediated relaxation of supercoiled pBR322 DNA at 20 uM after 30 mins by agarose gel electrophoresis; procedure, shortened: as §1

DNA topoisomerase 2-alpha (Homo sapiens), sequence (P11388 whole entry): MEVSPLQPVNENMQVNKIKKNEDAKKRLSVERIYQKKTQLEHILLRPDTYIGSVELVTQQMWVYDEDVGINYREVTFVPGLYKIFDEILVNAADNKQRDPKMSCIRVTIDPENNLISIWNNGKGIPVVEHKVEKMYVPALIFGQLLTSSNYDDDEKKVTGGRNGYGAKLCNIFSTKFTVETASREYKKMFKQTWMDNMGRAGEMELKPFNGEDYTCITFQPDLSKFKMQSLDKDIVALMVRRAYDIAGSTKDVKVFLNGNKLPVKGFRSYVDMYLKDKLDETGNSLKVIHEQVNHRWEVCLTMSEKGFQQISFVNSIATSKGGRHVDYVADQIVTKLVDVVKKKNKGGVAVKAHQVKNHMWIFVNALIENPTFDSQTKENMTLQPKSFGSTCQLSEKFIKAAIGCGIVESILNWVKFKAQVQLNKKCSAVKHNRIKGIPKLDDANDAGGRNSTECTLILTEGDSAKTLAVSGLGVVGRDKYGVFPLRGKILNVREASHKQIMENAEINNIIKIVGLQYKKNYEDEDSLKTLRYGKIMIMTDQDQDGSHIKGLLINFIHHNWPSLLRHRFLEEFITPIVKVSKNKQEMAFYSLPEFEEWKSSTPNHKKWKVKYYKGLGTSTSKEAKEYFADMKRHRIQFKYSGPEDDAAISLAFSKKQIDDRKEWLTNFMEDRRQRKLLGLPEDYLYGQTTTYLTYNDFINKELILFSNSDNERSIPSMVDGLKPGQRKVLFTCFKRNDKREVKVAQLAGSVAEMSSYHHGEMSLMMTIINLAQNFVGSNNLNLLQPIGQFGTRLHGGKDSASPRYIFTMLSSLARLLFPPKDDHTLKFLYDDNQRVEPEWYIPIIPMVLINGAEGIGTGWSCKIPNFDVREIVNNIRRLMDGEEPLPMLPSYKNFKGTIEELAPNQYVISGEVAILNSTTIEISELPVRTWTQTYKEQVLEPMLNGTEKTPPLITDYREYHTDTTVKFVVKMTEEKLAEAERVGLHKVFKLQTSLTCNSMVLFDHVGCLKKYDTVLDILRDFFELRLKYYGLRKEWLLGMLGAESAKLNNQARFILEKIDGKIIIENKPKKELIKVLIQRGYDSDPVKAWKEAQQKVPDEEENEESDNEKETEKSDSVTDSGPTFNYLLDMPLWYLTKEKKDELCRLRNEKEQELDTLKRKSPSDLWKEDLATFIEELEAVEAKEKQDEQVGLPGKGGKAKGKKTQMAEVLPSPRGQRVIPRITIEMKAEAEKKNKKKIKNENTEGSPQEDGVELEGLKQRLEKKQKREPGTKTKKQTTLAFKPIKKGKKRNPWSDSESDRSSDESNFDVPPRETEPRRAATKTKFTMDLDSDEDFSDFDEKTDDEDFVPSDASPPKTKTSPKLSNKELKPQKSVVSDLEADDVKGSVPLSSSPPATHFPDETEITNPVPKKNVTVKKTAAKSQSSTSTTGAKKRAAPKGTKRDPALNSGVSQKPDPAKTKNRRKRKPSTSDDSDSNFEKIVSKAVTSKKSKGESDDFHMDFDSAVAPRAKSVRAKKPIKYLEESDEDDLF

SMILES | inhibition [1] | IC50 (HCT-15) | inhibition [2] | IC50 (HeLa) | IC50 (DU-145) | inhibition [3] | IC50 (MCF7) | IC50 (K562) | inhibition [4]
Clc1ccc(-c2cc(-c3ccco3)nc(-c3ccc(Cl)s3)c2)o1 | 23.1% | > 50 µM | 53.8% | > 50 µM | 27.7 µM | 39.9% | 16.9 µM | 22.5 µM | inactive
Clc1ccc(-c2cc(-c3ccc(Cl)o3)cc(-c3ccc(Cl)s3)n2)cc1 | 2.2% | 25.3 µM | 59.8% | 25.1 µM | 23 µM | 42.7% | 12.6 µM | 19.3 µM | inactive
